Results published in ChEMBL document CHEMBL3286371, “wALADin benzimidazoles differentially modulate the function of porphobilinogen synthase orthologs” (J Med Chem, 2014).
Activity calls are given as the source filed them. No cut-off for these calls is given here.

Columns and labels:
[1] = biological target: T1, Delta-aminolevulinic acid dehydratase, chloroplastic (Pisum sativum, UniProt P30124); experiment: Inhibition of Pisum sativum PBGS using 5-ALA as substrate; set-up: species or system Lathyrus oleraceus
T1 sequence (P30124 whole entry): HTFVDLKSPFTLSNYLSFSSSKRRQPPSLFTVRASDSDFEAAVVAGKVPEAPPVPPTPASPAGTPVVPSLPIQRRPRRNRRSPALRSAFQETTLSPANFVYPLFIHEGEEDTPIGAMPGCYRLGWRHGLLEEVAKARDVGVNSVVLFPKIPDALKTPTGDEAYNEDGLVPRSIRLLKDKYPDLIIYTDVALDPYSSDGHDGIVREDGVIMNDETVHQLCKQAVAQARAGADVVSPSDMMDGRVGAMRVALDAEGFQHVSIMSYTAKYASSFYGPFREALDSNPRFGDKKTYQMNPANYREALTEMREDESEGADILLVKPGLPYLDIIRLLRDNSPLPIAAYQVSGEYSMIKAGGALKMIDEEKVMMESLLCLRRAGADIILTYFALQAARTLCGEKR
Method in brief: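 Pea (P. sativum) PBGS at 300 nM subunit in 100 mM BTP-HCl pH 8.5 with 1 mM MgCl2, 5 mM DTT and 0.2 mM 5-ALA, 15 min at 36 °C. Porphobilinogen detected with Ehrlich's reagent. Activity normalized to 6.7% DMSO control as 100%. IC50 from variable-slope normalized-response fit.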

[2] = biological target: T2, Delta-aminolevulinic acid dehydratase (Wolbachia sp. subsp. Brugia malayi (strain TRS), UniProt Q5GSR3); experiment: Inhibition of C-terminal His-tagged Wolbachia PBGS using 5-ALA as substrate
T2 sequence (Q5GSR3 whole entry): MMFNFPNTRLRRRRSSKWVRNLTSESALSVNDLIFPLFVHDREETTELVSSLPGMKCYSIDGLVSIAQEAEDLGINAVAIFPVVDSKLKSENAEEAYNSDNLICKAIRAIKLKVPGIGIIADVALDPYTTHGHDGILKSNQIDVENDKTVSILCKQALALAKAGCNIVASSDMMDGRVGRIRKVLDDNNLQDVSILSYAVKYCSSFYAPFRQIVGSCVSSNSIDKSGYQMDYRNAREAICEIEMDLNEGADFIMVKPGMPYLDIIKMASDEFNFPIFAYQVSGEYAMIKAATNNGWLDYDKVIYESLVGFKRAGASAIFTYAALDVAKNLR

[3] = biological target: T3, Delta-aminolevulinic acid dehydratase (Escherichia coli (strain K12), UniProt P0ACB2); experiment: Stimulation of Escherichia coli recombinant PBGS using 5-ALA as substrate
T3 sequence (P0ACB2 whole entry): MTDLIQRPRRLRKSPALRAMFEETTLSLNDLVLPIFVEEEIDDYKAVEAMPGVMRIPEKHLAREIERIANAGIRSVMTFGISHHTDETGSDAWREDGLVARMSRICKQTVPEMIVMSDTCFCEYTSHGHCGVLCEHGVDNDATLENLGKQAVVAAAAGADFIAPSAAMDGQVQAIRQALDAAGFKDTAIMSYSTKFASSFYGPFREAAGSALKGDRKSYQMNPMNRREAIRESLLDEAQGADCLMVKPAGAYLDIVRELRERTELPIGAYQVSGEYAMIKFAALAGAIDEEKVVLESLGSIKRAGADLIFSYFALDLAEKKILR
Method in brief: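 E. coli PBGS at 200 nM subunit in 100 mM BTP-HCl pH 8.1 with 1 mM MgCl2, 10 μM ZnCl2, 5 mM DTT and 0.2 mM 5-ALA, 10 min at 36 °C. Porphobilinogen detected with Ehrlich's reagent. Activity normalized to control with 6.7% DMSO set at 100%. EC50 by log(agonist) vs response variable-slope fit.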

[4] = biological target: Delta-aminolevulinic acid dehydratase (Yersinia enterocolitica W22703) (UniProt F4MUJ9); experiment: Stimulation of Yersinia enterocolitica recombinant PBGS expressed in Escherichia coli using 5-ALA as substrate relative to control
Method in brief: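 Y. enterocolitica PBGS, expressed in E. coli from pET3, at 150 nM subunit in 100 mM BTP-HCl pH 8.0 with 1 mM MgCl2, 5 mM DTT, 100 mM KCl and 0.2 mM 5-ALA, 10 min at 36 °C. Porphobilinogen read with Ehrlich's reagent. Activity normalized to 6.7% DMSO control as 100%. EC50 from variable-slope agonist fit.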

[5] = biological target: T4, Delta-aminolevulinic acid dehydratase (Pseudomonas aeruginosa (strain ATCC 15692 / PAO1 / 1C / PRS 101 / LMG12228), UniProt Q59643); experiment: Stimulation of Pseudomonas aeruginosa PAO1 recombinant PBGS using 5-ALA as substrate
Method in brief: (§1)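 His-tagged PaPBGS at 150 nM subunit in 100 mM Tris-HCl pH 8.0 with 1 mM MgCl2, 100 mM KCl and 0.2 mM 5-ALA, 10 min at 36 °C, with turnover at most 30%. Porphobilinogen read with Ehrlich's reagent. Activity normalized to 6.7% DMSO control as 100%. EC50 from variable-slope agonist fit.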

[6] = biological target: Delta-aminolevulinic acid dehydratase (Pseudomonas aeruginosa (strain ATCC 15692 / PAO1 / 1C / PRS 101 / LMG12228)) (UniProt Q59643); experiment: Stimulation of Pseudomonas aeruginosa PAO1 recombinant PBGS using 5-ALA as substrate relative to control; method in brief: as §1
[7] = Stimulation of Toxoplasma gondii recombinant PBGS using 5-ALA as substrate
Method in brief: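 T. gondii PBGS, expressed from pET-21b in BL21 E. coli and purified, at 250 nM subunit in 100 mM Tris-HCl pH 8.0 with 1 mM MgCl2, 5 mM DTT and 0.2 mM 5-ALA, 20 min at 36 °C. Porphobilinogen detected with Ehrlich's reagent. Activity normalized to 6.7% DMSO control. EC50 by variable-slope agonist fit.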

Toxoplasma gondii [8] = experiment: Stimulation of Toxoplasma gondii recombinant PBGS using 5-ALA as substrate relative to control
Method in brief: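 Recombinant T. gondii PBGS (hemB in pET-21b, expressed in BL21 E. coli) at 250 nM subunit in 100 mM Tris-HCl pH 8.0, 1 mM MgCl2, 5 mM DTT, with 200 μM 5-ALA, 20 min at 36 °C. Porphobilinogen was read with Ehrlich's reagent, and turnover was kept at or below 30%.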

[9] = biological target: T5, Delta-aminolevulinic acid dehydratase (Drosophila melanogaster, UniProt Q9VTV9); experiment: Inhibition of Drosophila melanogaster recombinant PBGS using 5-ALA as substrate
T5 sequence (Q9VTV9 whole entry): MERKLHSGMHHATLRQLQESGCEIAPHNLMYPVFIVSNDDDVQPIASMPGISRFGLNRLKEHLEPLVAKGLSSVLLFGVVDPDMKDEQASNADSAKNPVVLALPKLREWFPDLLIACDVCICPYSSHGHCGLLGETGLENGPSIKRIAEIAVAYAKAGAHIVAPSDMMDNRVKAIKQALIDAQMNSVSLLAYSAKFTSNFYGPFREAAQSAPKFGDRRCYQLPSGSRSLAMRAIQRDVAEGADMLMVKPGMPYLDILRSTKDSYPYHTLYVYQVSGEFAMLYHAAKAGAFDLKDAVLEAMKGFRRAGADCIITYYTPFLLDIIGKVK

[10] = biological target: T6, Delta-aminolevulinic acid dehydratase (Homo sapiens, UniProt P13716); experiment: Inhibition of human PBGS using 5-ALA as substrate
T6 sequence (P13716 whole entry): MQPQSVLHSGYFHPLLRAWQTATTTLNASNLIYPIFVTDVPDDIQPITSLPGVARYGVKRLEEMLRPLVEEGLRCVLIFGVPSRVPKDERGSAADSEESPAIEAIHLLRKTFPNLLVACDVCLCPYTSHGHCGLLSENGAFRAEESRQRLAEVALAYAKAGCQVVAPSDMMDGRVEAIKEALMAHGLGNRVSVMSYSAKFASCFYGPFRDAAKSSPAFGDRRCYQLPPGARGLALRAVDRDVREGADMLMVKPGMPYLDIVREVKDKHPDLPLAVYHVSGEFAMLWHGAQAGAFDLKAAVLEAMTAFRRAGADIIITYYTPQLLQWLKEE

[11] = biological target: T7, Delta-aminolevulinic acid dehydratase (Escherichia coli (strain K12)) (UniProt P0ACB2); experiment: Stimulation of Escherichia coli recombinant PBGS using 5-ALA as substrate at […]
T7 sequence (whole entry): T3 sequence (P0ACB2 whole entry)

[12] = biological target: T7, Delta-aminolevulinic acid dehydratase (Escherichia coli (strain K12)); experiment: Inhibition of Escherichia coli recombinant PBGS using 5-ALA as substrate at […]
[13] = biological target: Delta-aminolevulinic acid dehydratase (Yersinia enterocolitica W22703) (UniProt F4MUJ9); experiment: Stimulation of Yersinia enterocolitica recombinant PBGS expressed in Escherichia coli using 5-ALA as substrate at […]
[14] = biological target: Delta-aminolevulinic acid dehydratase (Yersinia enterocolitica W22703) (UniProt F4MUJ9); experiment: Inhibition of Yersinia enterocolitica recombinant PBGS expressed in Escherichia coli using 5-ALA as substrate at […]
[15] = biological target: Delta-aminolevulinic acid dehydratase (Pseudomonas aeruginosa (strain ATCC 15692 / PAO1 / 1C / PRS 101 / LMG12228)) (UniProt Q59643); experiment: Stimulation of Pseudomonas aeruginosa PAO1 recombinant PBGS using 5-ALA as substrate at […]
[16] = biological target: Delta-aminolevulinic acid dehydratase (Pseudomonas aeruginosa (strain ATCC 15692 / PAO1 / 1C / PRS 101 / LMG12228)) (UniProt Q59643); experiment: Inhibition of Pseudomonas aeruginosa PAO1 recombinant PBGS using 5-ALA as substrate at […]
Toxoplasma gondii [17] = experiment: Stimulation of Toxoplasma gondii recombinant PBGS using 5-ALA as substrate at […]
Toxoplasma gondii [18] = experiment: Inhibition of Toxoplasma gondii recombinant PBGS using 5-ALA as substrate at […]
[19] = biological target: T4, Delta-aminolevulinic acid dehydratase; experiment: Inhibition of Pseudomonas aeruginosa PAO1 recombinant PBGS using 5-ALA as substrate
Method in brief: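 Turnover kept at or below 30%. Porphobilinogen measured with Ehrlich's reagent. IC50 by variable-slope fit of activity normalized to DMSO control.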

Delta-aminolevulinic acid dehydratase (Yersinia enterocolitica W22703), sequence (F4MUJ9 as listed by the source): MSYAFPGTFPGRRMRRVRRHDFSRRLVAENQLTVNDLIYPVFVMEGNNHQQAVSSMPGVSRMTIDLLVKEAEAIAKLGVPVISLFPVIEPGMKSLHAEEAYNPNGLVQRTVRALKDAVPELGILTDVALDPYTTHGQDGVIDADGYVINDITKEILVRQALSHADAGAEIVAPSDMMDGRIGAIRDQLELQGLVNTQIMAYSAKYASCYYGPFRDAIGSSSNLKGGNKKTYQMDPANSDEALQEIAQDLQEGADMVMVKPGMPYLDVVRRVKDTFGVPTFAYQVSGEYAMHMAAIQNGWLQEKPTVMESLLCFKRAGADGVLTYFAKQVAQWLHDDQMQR
Delta-aminolevulinic acid dehydratase (Pseudomonas aeruginosa (strain ATCC 15692 / PAO1 / 1C / PRS 101 / LMG12228)), sequence (Q59643 whole entry): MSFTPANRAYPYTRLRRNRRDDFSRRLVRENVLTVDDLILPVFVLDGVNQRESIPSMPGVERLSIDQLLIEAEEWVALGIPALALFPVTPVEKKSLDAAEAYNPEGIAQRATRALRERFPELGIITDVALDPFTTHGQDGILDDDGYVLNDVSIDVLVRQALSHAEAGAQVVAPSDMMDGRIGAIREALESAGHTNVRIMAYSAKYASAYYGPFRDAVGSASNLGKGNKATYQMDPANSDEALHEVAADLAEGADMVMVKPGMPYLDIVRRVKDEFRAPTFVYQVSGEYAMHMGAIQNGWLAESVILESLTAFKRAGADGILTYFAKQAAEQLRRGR
T4 sequence (Q59643 whole entry): as above

Row | Structure (SMILES) | IC50 [1] [µM] | IC50 [2] [µM] | EC50 [3] [µM] | Smax [4] [%] | EC50 [5] [µM] | Smax [6] [%] | EC50 [7] [µM] | Smax (Toxoplasma gondii [8]) [%] | IC50 [9] [µM] | IC50 [10] [µM] | Smax [11] [%] | inhibition [12] | Smax [13] [%] | inhibition [14] | Smax [15] [%] | inhibition [16] | Smax (Toxoplasma gondii [17]) [%] | inhibition (Toxoplasma gondii [18]) | IC50 [19] [µM]
1 | O=C(O)c1ccc2c(c1)nc(CCNC(=O)c1cccs1)n2Cc1ccc(C(F)(F)F)cc1 | 44.3 | 38.6 | 39 | 142 | 68 | 140 | 37 | 118 | 1010 | 637 |  |  |  |  |  |  |  |  | 
2 | Cn1cnc2cc(C(=O)O)ccc21 | 257 |  |  |  |  |  |  |  | > 1000 |  | 100 | inactive | 100 | inactive | 100 | inactive | 100 | inactive | 
3 | O=C(O)c1ccc2[nH]cnc2c1 | > 500 | 500 |  |  |  |  |  |  | > 1000 | 511 | 100 | inactive | 100 | inactive | 100 | inactive | 100 | inactive | 
4 | O=C(O)c1ccc2[nH]c(CCNC(=O)c3cccs3)nc2c1 | 114 | 500 |  |  |  |  |  |  | 448 |  | 100 | inactive | 100 | inactive | 100 | inactive | 100 | inactive | 
5 | COc1cccc(Cn2cnc3cc(C(=O)O)ccc32)c1 | 155 | 205 |  |  |  |  |  |  | 370 | 156 | 100 | inactive | 100 | inactive | 100 | inactive | 100 | inactive | 
6 | O=C(O)c1ccc2c(c1)ncn2Cc1ccccc1 | 182 | 197 |  |  |  |  |  |  | 1030 | 213 | 100 | inactive | 100 | inactive | 100 | inactive | 100 | inactive | 
7 | O=C(O)c1ccc2nc(CCNC(=O)c3cccs3)n(Cc3cccc(C(F)(F)F)c3)c2c1 | 89 | 317 |  |  |  |  |  |  | 257 |  | 100 | inactive | 131 |  | 100 | inactive |  |  | 
8 | O=C(O)c1ccc2c(c1)ncn2Cc1ccc(C(F)(F)F)cc1 | 43.1 | 87.7 |  |  |  |  |  |  | 620 | 173 | 100 | inactive | 100 | inactive | 100 | inactive | 100 | inactive | 
9 | O=C(O)c1ccc2c(c1)ncn2Cc1cccc(C(F)(F)F)c1 | 18.5 | 13 |  |  |  |  |  |  | 340 | 197 | 100 | inactive | 100 | inactive | 100 | inactive | 100 | inactive | 94
10 | O=C(NCCc1nc2cccc(C(=O)O)c2n1Cc1cccc(C(F)(F)F)c1)c1cccs1 | > 500 | 164 |  |  |  |  |  |  | > 1000 |  | 100 | inactive | 118 |  | 100 | inactive | 113 |  | 
11 | Cc1cccc(Cn2cnc3cc(C(=O)O)ccc32)c1 | 95.9 | 134 |  |  |  |  |  |  | 371 | 222 | 100 | inactive | 100 | inactive | 100 | inactive | 100 | inactive | 
12 | O=C(O)c1ccc2c(c1)ncn2Cc1ccccc1C(F)(F)F | 64.3 | 293 |  |  |  |  |  |  | > 1000 | 145 | 100 | inactive | 100 | inactive | 100 | inactive | 100 | inactive | 
